Source: ChEMBL document CHEMBL3407460, “Synthesis of novel thiazole-based 8,9-dihydro-7H-pyrimido[4,5-b][1,4]diazepines as potential antitumor and antifungal agents” (2015)
Values after ≈ are worked out from the molar mass of the structure shown.

Legend:
Assay type in all cases: functional
Candida albicans [1] = test: Antifungal activity against Candida albicans ATCC 10231 assessed as growth inhibition at 250 ug/ml after 48 hrs by broth microdilution method; conditions: ATCC 10231, 48 h
Outline: (§1)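 CLSI M27-A3 broth microdilution in RPMI-1640. Compound stocks were made in DMSO (final at most 1%) and tested at final levels of 250 to 0.98. Inoculum was 1–5 × 10^3 CFU/mL, incubated 48 h at 30 °C in a moist, dark chamber. Growth and sterility control wells were included.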

Cryptococcus neoformans [2] = test: Antifungal activity against Cryptococcus neoformans ATCC 32264 assessed as growth inhibition at 125 ug/ml after 48 hrs by broth microdilution method; conditions: ATCC 32264, 48 h; outline: as §1
Cryptococcus neoformans [3] = test: Antifungal activity against Cryptococcus neoformans ATCC 32264 assessed as growth inhibition at 3.9 ug/ml after 48 hrs by broth microdilution method; conditions: ATCC 32264, 48 h; outline: as §1
Cryptococcus neoformans [4] = test: Antifungal activity against Cryptococcus neoformans ATCC 32264 assessed as growth inhibition at 250 ug/ml after 48 hrs by broth microdilution method; conditions: ATCC 32264, 48 h; outline: as §1
Cryptococcus neoformans [5] = test: Antifungal activity against Cryptococcus neoformans ATCC 32264 assessed as growth inhibition at 7.81 ug/ml after 48 hrs by broth microdilution method; conditions: ATCC 32264, 48 h; outline: as §1
Candida albicans [6] = test: Antifungal activity against Candida albicans ATCC 10231 assessed as growth inhibition at 62.5 ug/ml after 48 hrs by broth microdilution method; conditions: ATCC 10231, 48 h; outline: as §1
Cryptococcus neoformans [7] = test: Antifungal activity against Cryptococcus neoformans ATCC 32264 assessed as growth inhibition at 15.62 ug/ml after 48 hrs by broth microdilution method; conditions: ATCC 32264, 48 h; outline: as §1
Candida albicans [8] = test: Antifungal activity against Candida albicans ATCC 10231 assessed as growth inhibition at 31.25 ug/ml after 48 hrs by broth microdilution method; conditions: ATCC 10231, 48 h; outline: as §1
Candida albicans [9] = test: Antifungal activity against Candida albicans ATCC 10231 assessed as growth inhibition at 15.62 ug/ml after 48 hrs by broth microdilution method; conditions: ATCC 10231, 48 h; outline: as §1
Cryptococcus neoformans [10] = test: Antifungal activity against Cryptococcus neoformans ATCC 32264 assessed as growth inhibition at 31.25 ug/ml after 48 hrs by broth microdilution method; conditions: ATCC 32264, 48 h; outline: as §1
Candida albicans [11] = test: Antifungal activity against Candida albicans ATCC 10231 assessed as growth inhibition at 125 ug/ml after 48 hrs by broth microdilution method; conditions: ATCC 10231, 48 h; outline: as §1
Candida albicans [12] = test: Antifungal activity against Candida albicans ATCC 10231 assessed as growth inhibition at 7.81 ug/ml after 48 hrs by broth microdilution method; conditions: ATCC 10231, 48 h; outline: as §1
Candida albicans [13] = test: Antifungal activity against Candida albicans ATCC 10231 assessed as growth inhibition at 3.9 ug/ml after 48 hrs by broth microdilution method; conditions: ATCC 10231, 48 h; outline: as §1
Cryptococcus neoformans [14] = test: Antifungal activity against Cryptococcus neoformans ATCC 32264 assessed as growth inhibition at 62.5 ug/ml after 48 hrs by broth microdilution method; conditions: ATCC 32264, 48 h; outline: as §1
Cryptococcus neoformans [15] = test: Antifungal activity against Cryptococcus neoformans IM 972724 clinical isolate after 48 hrs by broth microdilution method; conditions: IM 972724, 48 h, read-out: MIC100
Outline: (§2)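 Clinical isolates from the Malbrán Institute were grown on Sabouraud-chloramphenicol agar for 48 h at 30 °C, kept on Sabouraud-dextrose agar and subcultured every 15 days. M27-A3 RPMI-1640 microdilution used 1–5 × 10^3 CFU/mL, 48 h at 30 °C, OD405 read, triplicate. Endpoints MIC100, MIC80 and MIC50 were taken from % inhibition dose-response curves.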

Cryptococcus neoformans [16] = test: Antifungal activity against Cryptococcus neoformans IM 961951 clinical isolate after 48 hrs by broth microdilution method; conditions: IM 961951, 48 h, read-out: MIC100; outline: as §2
Cryptococcus neoformans [17] = test: Antifungal activity against Cryptococcus neoformans IM 983040 clinical isolate after 48 hrs by broth microdilution method; conditions: IM 983040, 48 h, read-out: MIC100; outline: as §2
Cryptococcus neoformans [18] = test: Antifungal activity against Cryptococcus neoformans IM 983036 clinical isolate after 48 hrs by broth microdilution method; conditions: IM 983036, 48 h, read-out: MIC100; outline: as §2
Cryptococcus neoformans [19] = test: Antifungal activity against Cryptococcus neoformans IM 031631 clinical isolate after 48 hrs by broth microdilution method; conditions: IM 031631, 48 h, read-out: MIC100; outline: as §2
Cryptococcus neoformans [20] = test: Antifungal activity against Cryptococcus neoformans IM 042074 clinical isolate after 48 hrs by broth microdilution method; conditions: IM 042074, 48 h, read-out: MIC100; outline: as §2
Cryptococcus neoformans [21] = test: Antifungal activity against Cryptococcus neoformans IM 972751 clinical isolate after 48 hrs by broth microdilution method; conditions: IM 972751, 48 h, read-out: MIC100; outline: as §2
Cryptococcus neoformans [22] = test: Antifungal activity against Cryptococcus neoformans ATCC 32264 after 48 hrs by broth microdilution method; conditions: ATCC 32264, 48 h, read-out: MIC100

SMILES: Cc1ccc(C2=Nc3c(N)nc(N)nc3NC(c3sc(Cl)nc3Cl)C2)cc1 (stereo not given)
- inhibition at 250 µg/mL (Candida albicans [1]): 55.5%
- inhibition at 125 µg/mL (Cryptococcus neoformans [2]): 18.3%
- inhibition at 3.9 µg/mL (Cryptococcus neoformans [3]): 0%
- inhibition at 250 µg/mL (Cryptococcus neoformans [4]): 59.1%
- inhibition at 7.81 µg/mL (Cryptococcus neoformans [5]): 0.93%
- inhibition at 62.5 µg/mL (Candida albicans [6]): 13.5%
- inhibition at 15.62 µg/mL (Cryptococcus neoformans [7]): 4.57%
- inhibition at 31.25 µg/mL (Candida albicans [8]): 8.7%
- inhibition at 15.62 µg/mL (Candida albicans [9]): 1.41%
- inhibition at 31.25 µg/mL (Cryptococcus neoformans [10]): 6.47%
- inhibition at 125 µg/mL (Candida albicans [11]): 21.3%
- inhibition at 7.81 µg/mL (Candida albicans [12]): 0%
- inhibition at 3.9 µg/mL (Candida albicans [13]): 0%
- inhibition at 62.5 µg/mL (Cryptococcus neoformans [14]): 9.2%

SMILES: COc1ccc(C2=Nc3c(N)nc(N)nc3NC(c3sc(Cl)nc3Cl)C2)cc1 (stereo not given)
- inhibition at 250 µg/mL (Candida albicans [1]): 62.6%
- inhibition at 125 µg/mL (Cryptococcus neoformans [2]): 46.9%
- inhibition at 3.9 µg/mL (Cryptococcus neoformans [3]): 0%
- inhibition at 250 µg/mL (Cryptococcus neoformans [4]): 77.1%
- inhibition at 7.81 µg/mL (Cryptococcus neoformans [5]): 6.04%
- inhibition at 62.5 µg/mL (Candida albicans [6]): 23.2%
- inhibition at 15.62 µg/mL (Cryptococcus neoformans [7]): 7.79%
- inhibition at 31.25 µg/mL (Candida albicans [8]): 21.2%
- inhibition at 15.62 µg/mL (Candida albicans [9]): 15.7%
- inhibition at 31.25 µg/mL (Cryptococcus neoformans [10]): 13.2%
- inhibition at 125 µg/mL (Candida albicans [11]): 54.6%
- inhibition at 7.81 µg/mL (Candida albicans [12]): 12.4%
- inhibition at 3.9 µg/mL (Candida albicans [13]): 10.4%
- inhibition at 62.5 µg/mL (Cryptococcus neoformans [14]): 23.1%

SMILES: COc1cc(C2=Nc3c(N)nc(N)nc3NC(c3sc(Cl)nc3Cl)C2)cc(OC)c1OC (stereo not given)
- inhibition at 250 µg/mL (Candida albicans [1]): 15%
- inhibition at 125 µg/mL (Cryptococcus neoformans [2]): 27.2%
- inhibition at 3.9 µg/mL (Cryptococcus neoformans [3]): 1.65%
- inhibition at 250 µg/mL (Cryptococcus neoformans [4]): 77.5%
- inhibition at 7.81 µg/mL (Cryptococcus neoformans [5]): 2.99%
- inhibition at 62.5 µg/mL (Candida albicans [6]): 7.26%
- inhibition at 15.62 µg/mL (Cryptococcus neoformans [7]): 5.52%
- inhibition at 31.25 µg/mL (Candida albicans [8]): 9.84%
- inhibition at 15.62 µg/mL (Candida albicans [9]): 0%
- inhibition at 31.25 µg/mL (Cryptococcus neoformans [10]): 7.09%
- inhibition at 125 µg/mL (Candida albicans [11]): 10.5%
- inhibition at 7.81 µg/mL (Candida albicans [12]): 0%
- inhibition at 3.9 µg/mL (Candida albicans [13]): 0%
- inhibition at 62.5 µg/mL (Cryptococcus neoformans [14]): 9.28%

SMILES: C[C@@H]1[C@H](O)[C@@H](C)/C=C/C=C/C=C/C=C/C=C/C=C/C=C/[C@H](O[C@@H]2O[C@H](C)[C@@H](O)[C@H](N)[C@@H]2O)C[C@@H]2O[C@](O)(C[C@@H](O)C[C@@H](O)[C@H](O)CC[C@@H](O)C[C@@H](O)CC(=O)O[C@H]1C)C[C@H](O)[C@H]2C(=O)O [AMPHOTERICIN B]
- MIC (Cryptococcus neoformans [15]): 0.25 µg/mL (≈ 0.271 µM)
- MIC (Cryptococcus neoformans [16]): 1 µg/mL (≈ 1.08 µM)
- MIC (Cryptococcus neoformans [17]): 0.25 µg/mL (≈ 0.271 µM)
- MIC (Cryptococcus neoformans [18]): 0.25 µg/mL (≈ 0.271 µM)
- MIC (Cryptococcus neoformans [19]): 0.12 µg/mL (≈ 0.13 µM)
- MIC (Cryptococcus neoformans [20]): 0.12 µg/mL (≈ 0.13 µM)
- MIC (Cryptococcus neoformans [21]): 1 µg/mL (≈ 1.08 µM)
- MIC (Cryptococcus neoformans [22]): 0.12 µg/mL (≈ 0.13 µM)
